In the library only some 5.4% were active in any assay of this set; here they are far more common.
PostGolgi yeast: phenotypic screen on post-Golgi transport, primary screen; post-Golgi transport phenotypic cell assay; actives 0.9% (n = 98,000); inhibition, % at 10 µM; AID 739, 2007;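 also: yeast cells grown in 1536-well plates; yeast grown about 18 h at 30C before absorbance read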
HePTP inhibitor: inhibitors of human HePTP phosphatase, primary screen, biochemical, absorbance, leukemia target; recombinant HePTP phosphatase activity, OD absorbance; inhibition, % at 20 µM; actives 0.64% (n = 110,000); in the data active = inhibition above about 50%
Ecoli WT expand: growth inhibitors of wild-type E. coli, primary screen, strain BW25113, expanded library, OD600. OD600 absorbance. growth inhibition, % at 100 µM. actives 0.15% (n = 98,000);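 active = growth inhibition above about 50% at one test dose, limit read from the data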;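 also: growth measured after 20 h incubation at 37 °C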
PLAP activator: PLAP enzyme activators, biochemical, luminescence, HTS. Alkaline phosphatase, placental type (Homo sapiens), P05187. activation fold at 20 µM. actives 1.2% (n = 96,000). purified PLAP enzyme, luminescent substrate read-out; stronger effect = higher value. AID 696, 2007; in the data active = activation fold above about 2
Target sequence (P05187 whole entry, looked up): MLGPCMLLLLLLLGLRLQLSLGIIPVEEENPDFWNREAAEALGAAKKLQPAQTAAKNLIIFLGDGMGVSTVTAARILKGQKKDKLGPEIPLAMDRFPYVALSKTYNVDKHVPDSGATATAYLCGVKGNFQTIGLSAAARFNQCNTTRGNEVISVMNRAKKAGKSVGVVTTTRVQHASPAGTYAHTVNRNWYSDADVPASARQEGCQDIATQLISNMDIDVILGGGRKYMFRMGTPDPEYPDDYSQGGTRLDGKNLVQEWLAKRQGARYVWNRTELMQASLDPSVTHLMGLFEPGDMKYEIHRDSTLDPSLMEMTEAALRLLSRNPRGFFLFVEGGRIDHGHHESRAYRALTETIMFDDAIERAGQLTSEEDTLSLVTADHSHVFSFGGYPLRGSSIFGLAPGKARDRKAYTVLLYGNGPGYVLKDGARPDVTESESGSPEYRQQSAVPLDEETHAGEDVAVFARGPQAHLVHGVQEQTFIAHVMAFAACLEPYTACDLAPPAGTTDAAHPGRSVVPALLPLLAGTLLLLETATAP
PostGolgi ctrl: growth inhibition of yeast control strain, primary screen, counter-screen for post-Golgi transport modulator project | actives 5% (n = 98,000) | efflux-deficient yeast background strain, growth absorbance A615, 16 h | inhibition, % at 10 µM
tolC growth inh: growth inhibitors of E. coli tolC mutant, primary screen, strain BW25113 ΔtolC::kan, 384-well. actives 2.2% (n = 65,000). growth inhibition, % at 10 µM (by protocol). OD615;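 active = growth inhibition at or above a cutoff equal to the mean over every tested compound plus 3 SD, cut at about 60% in these data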;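 also: growth measured after 20 h incubation at 37 °C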
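Test system: E. coli BW25113 ΔtolC::kan bacteria; incubation: 37 °C, 20 h exposure; medium: LB broth supplemented with 50 µg/mL kanamycin; read-out basis: percent growth inhibition; signal: A615 absorbance measurement; compound: 10 µM final, single dose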
Large screens that a line does not name were inactive. Rule as the data show it, unless noted: active = inhibition above about 30%; inactive = the rest.

O=C(CSc1ncn(-c2ccccc2)n1)Nc1nc2c(s1)CCCC2	PostGolgi ctrl 46, tolC growth inh 61
CCCN1C(=O)/C(=C/c2ccc(C)o2)SC1=Nc1ccc(OC)cc1	none (no result: HePTP inhibitor, tolC growth inh)
CCn1cc(Br)c(-c2nc3ccccc3c(=O)n2N)n1	none
O=C(Nc1cc(C(F)(F)F)ccc1N1CCOCC1)c1cccs1	none (no result: HePTP inhibitor, tolC growth inh)
O=C(Nc1ccc2nc(-c3cccs3)[nH]c2c1)c1cccs1	none
COc1cccc(-c2csc(N3CCN(S(=O)(=O)c4ccc(F)cc4)CC3)n2)c1	PostGolgi ctrl 37
COc1[nH]c(/N=C/c2ccccc2)c(C#N)c1C#N	none
COc1ccc(NC(=O)NCCN2CCN(c3cccc(Cl)c3)CC2)cc1	PostGolgi yeast 43, PostGolgi ctrl 42
COc1ccc(C(=O)Nc2ccccc2C(=O)NCCC(=O)NCc2ccco2)cc1	none (no result: PostGolgi yeast, Ecoli WT expand, PLAP activator, PostGolgi ctrl, tolC growth inh)
Cc1ccc(NC(=O)CSC2=C(C#N)C(c3ccc4c(c3)OCO4)CC(=O)N2)cc1C (stereo unspecified)	none (no result: PLAP activator)
Cc1c(C(=O)Nc2ccc(Cl)cn2)oc2ccccc12	PostGolgi ctrl 31 (no result: PLAP activator)
O=C1NC(=S)NC(=O)C1=Cc1cc(Br)c(Sc2ccc(Cl)cc2)o1	HePTP inhibitor 76 (no result: PostGolgi yeast, Ecoli WT expand, PLAP activator, PostGolgi ctrl, tolC growth inh)
O=C(c1ccc([N+](=O)[O-])cc1)n1c2c(c3ccccc31)CCCC2	HePTP inhibitor 104 (no result: PostGolgi yeast, Ecoli WT expand, PLAP activator, PostGolgi ctrl, tolC growth inh)
Cc1ccnc(NC(=O)C(C)Oc2cccc(Cl)c2)c1 (stereo unspecified)	none (no result: PostGolgi yeast, Ecoli WT expand, PLAP activator, PostGolgi ctrl, tolC growth inh)
COc1cc(CNCC(O)c2ccccc2)ccc1OCc1ccc(Cl)nc1 (stereo unspecified)	none (no result: HePTP inhibitor, tolC growth inh)
Cc1cc(C)c(Cc2c(C)nc3c(C(=O)NCc4ccco4)cnn3c2C)c(C)c1	PostGolgi ctrl 44 (no result: HePTP inhibitor, tolC growth inh)
O=C(CCn1c(=O)sc2ccccc21)Nc1nc2ccccc2s1	PostGolgi ctrl 60 (no result: HePTP inhibitor, tolC growth inh)
COc1ccc(Nc2nc(NCc3ccco3)nc(N/N=C/c3cc4c(cc3[N+](=O)[O-])OCO4)n2)cc1	none (no result: PostGolgi yeast, Ecoli WT expand, PLAP activator, PostGolgi ctrl, tolC growth inh)
O=C(NCC1CCCO1)C(=O)Nc1ccccc1Cl (stereo unspecified)	none (no result: PostGolgi yeast, Ecoli WT expand, PLAP activator, PostGolgi ctrl, tolC growth inh)
CC(C)c1nc(SCC(=O)Nc2nc3c(s2)CCCC3)c2ccccc2n1	PostGolgi ctrl 39 (no result: HePTP inhibitor, tolC growth inh)
CC(C)c1ccc2oc(=O)cc(CN3CCN(c4ccc(F)cc4)CC3)c2c1	PostGolgi ctrl 33
O=C(N1CCN(c2ccccc2)CC1)C12CC3CC(CC(C3)C1)C2	PostGolgi ctrl 45
CCOC(=O)c1ccc(-c2n[nH]c(=O)c3ccccc23)cc1	none
COc1ccc(N2CCN(Cc3cc(=O)oc4ccc(Cl)cc34)CC2)cc1	none
O=C1CC(N2CCN(c3ccc(F)cc3)CC2)C(=O)N1Cc1ccc(N2CCCC2=O)cc1 (stereo unspecified)	none
CC1=CC(C)(C)N2C(=O)C3(SCC(=O)N3c3ccc(F)cc3)c3cc(C)cc1c32 (stereo unspecified)	PostGolgi ctrl 50 (no result: HePTP inhibitor, tolC growth inh)
Cc1ccc(NCc2nnc(SCc3ccc(C#N)cc3)n2Cc2ccco2)c(C)c1	PostGolgi yeast 49, PostGolgi ctrl 40, tolC growth inh 61
O=C(O)C1CC=CCC1C(=O)Nc1ccc(S(=O)(=O)N2CCCc3ccccc32)cc1 (stereo unspecified)	tolC growth inh 61
COc1ccc(NC(=O)NCCCN2CCN(c3cc(C)ccc3C)CC2)cc1	PLAP activator 2
COC(=O)c1cc(OC)c(OC)cc1NC(=O)c1c(-c2ccccc2Cl)noc1C	PostGolgi ctrl 37
C=CCn1c(COc2cccc3ccc(C)nc23)nnc1SCC(N)=O	none
CCOC(=O)c1oc2ccccc2c1NC(=O)c1cccc(OC)c1	none
COc1ccc(-c2cc(C(F)F)nc(-n3nc(C)cc3C)n2)cc1	PostGolgi ctrl 31
O=C(NNC(=O)c1ccc(SCC2CCCO2)c([N+](=O)[O-])c1)c1ccc(Cl)c([N+](=O)[O-])c1 (stereo unspecified)	PLAP activator 2.4 (no result: HePTP inhibitor, tolC growth inh)
O=C(NCCN1CCOCC1)c1ccc2c(c1)N(Cc1ccccc1)CCS2	none
CCOc1cc(/C=N/NC(N)=O)cc(Br)c1OCC(=O)Nc1ccccc1C	none (no result: HePTP inhibitor, tolC growth inh)
COc1ccc(N=C2S/C(=C\c3ccc(N4CCOCC4)o3)C(=O)N2CCc2c[nH]c3ccccc23)cc1	PostGolgi ctrl 32 (no result: HePTP inhibitor, tolC growth inh)
CCOC(=O)Cn1nnnc1C(CC)N(Cc1cccs1)Cc1cc2cc(C)ccc2[nH]c1=O (stereo unspecified)	none
CCCCNC(=O)CS(=O)Cc1nc(-c2ccc(C)cc2)oc1C (stereo unspecified)	none
O=c1[nH]cnc2scc(C3COc4ccccc4O3)c12 (stereo unspecified)	PLAP activator 2.1
CC(=O)OCc1ccc(-c2ccc([N+](=O)[O-])cc2)o1	none (no result: PostGolgi yeast, Ecoli WT expand, PLAP activator, PostGolgi ctrl, tolC growth inh)
Cc1cc(C)c(S(=O)(=O)NCCn2c(C)cc3ccccc32)c(C)c1	PostGolgi ctrl 44 (no result: HePTP inhibitor, tolC growth inh)
CCc1ccc2oc(=O)cc(CN(C)Cc3ccccc3)c2c1	tolC growth inh 100
O=c1[nH]cnc2scc(-c3ccc(-c4ccccc4)cc3)c12	none (no result: tolC growth inh)
CCOc1ccc(NC(=O)CN(C)CC(=O)Nc2cc(Cl)ccc2C#N)cc1OCC	PLAP activator 2.1 (no result: HePTP inhibitor, tolC growth inh)
N/C(=N\c1nc2c(c(=O)[nH]1)CCCC2)Nc1ccccc1	none
Cc1cc(Cl)c(S(=O)(=O)N2CCCCCC2)cc1OCC(=O)NC1CCCCC1	PLAP activator 2 (no result: HePTP inhibitor, tolC growth inh)
COc1ccc(C2C(C(=O)OCC(=O)Nc3ccc(C)cc3)CCC(=O)N2c2ccc(OC)cc2)cc1 (stereo unspecified)	PLAP activator 2.4 (no result: HePTP inhibitor, tolC growth inh)
CC(=O)Nc1ccc(C(=O)CSc2ncn(-c3ccccc3)n2)cc1	PostGolgi ctrl 35
Cc1ccc(OCc2nnc(SCC(=O)CC(=O)Nc3ccccc3)o2)cc1	PostGolgi ctrl 33
COc1ccc(C(=O)NC2CCSC2=O)cc1[N+](=O)[O-] (stereo unspecified)	none (no result: PostGolgi yeast, Ecoli WT expand, PLAP activator, PostGolgi ctrl, tolC growth inh)
CCn1cc(Br)c(C(=O)NC(C)c2ccccc2)n1 (stereo unspecified)	none
Nc1nc(-c2ccc(Br)s2)c(Br)s1	PostGolgi ctrl 51
CCCN(CCC)c1nc(Cl)nc(NCc2ccco2)n1	PostGolgi ctrl 38.4 (no result: HePTP inhibitor, tolC growth inh)
CCOC(=O)C1CCCN(S(=O)(=O)c2cc(OCC(N)=O)c(C)cc2Cl)C1 (stereo unspecified)	PostGolgi ctrl 33
C/C(CC(=O)Nc1cccc2c1CCCC2)=N\NC(=O)C(=O)NC1CCCCC1	none (no result: PostGolgi yeast, Ecoli WT expand, PLAP activator, PostGolgi ctrl, tolC growth inh)
Cc1cc(C(F)(F)F)nc(SCC(=O)Nc2ccccc2)n1	none
Cn1c(=O)c2c(nc(Oc3ccc(-c4ccccc4)cc3)n2C)n(C)c1=O	none
N#Cc1ccc(NC(=O)Nc2ccc(Cl)cc2)cc1	PostGolgi ctrl 74.4, tolC growth inh 89.9
